Screening results (PubChem BioAssay)
CAL PDZ FP-1 – human CAL PDZ-peptide interaction inhibition | 330,000 tested, 0.02% active | AID 504414 | inhibition, % at 20 µM | Q9HD26 | purified CAL PDZ, TMR-peptide fluorescence polarization, 1 h;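 active means highest replicate inhibition of at least 40%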;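 further: plate controls were DMSO neutral control wells for no effect and unlabeled competitor peptide control wells for full effect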
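Test system: purified CerCALP PDZ construct; Compound dosing: one concentration, 20 µM compound; Also added: TMR-labelled reporter peptide T*-PRC34 bound in PDZ groove; Read-out: inhibition from polarization loss; Controls: unlabelled peptide and DMSO controls; Signal: FP readout, S and P plane fluorescence; Incubation: 1 h at RT.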
Rin1 Abl inh – inhibitors of human Rin1-Abl protein interaction. TR-FRET Rin1/Abl binding, biochemical. P00519+Q13671. inhibition, % at 7.35 µM. 360,000 tested, 0.4% active; in the data active means inhibition above about 5%, passing the limit was not always enough
CAL PDZ FP-2 – blocks peptide binding to the human CAL PDZ domain. Q9HD26. purified CAL PDZ, TMR-peptide fluorescence polarization, 1 h. inhibition, % at 24.9 µM. 300,000 tested, 0.92% active;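 active means mean inhibition of at least 30% with at least half of replicates also reaching 30%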;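 further: 0% = DMSO neutral control and 100% = excess unlabeled competitor peptide PRC23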
ERp5 inh – blocks human ERp5 reductase activity on insulin. ERp5 insulin aggregation, absorbance 650 nm, 90 min. 350,000 tested, 0.05% active. AID 651711. inhibition, % at 9.99 µM;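 active means mean replicate inhibition above about 25%, with every replicate also reaching it, limit read from the data, passing the limit was not always enough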
Target sequence (Q15084 whole entry, looked up): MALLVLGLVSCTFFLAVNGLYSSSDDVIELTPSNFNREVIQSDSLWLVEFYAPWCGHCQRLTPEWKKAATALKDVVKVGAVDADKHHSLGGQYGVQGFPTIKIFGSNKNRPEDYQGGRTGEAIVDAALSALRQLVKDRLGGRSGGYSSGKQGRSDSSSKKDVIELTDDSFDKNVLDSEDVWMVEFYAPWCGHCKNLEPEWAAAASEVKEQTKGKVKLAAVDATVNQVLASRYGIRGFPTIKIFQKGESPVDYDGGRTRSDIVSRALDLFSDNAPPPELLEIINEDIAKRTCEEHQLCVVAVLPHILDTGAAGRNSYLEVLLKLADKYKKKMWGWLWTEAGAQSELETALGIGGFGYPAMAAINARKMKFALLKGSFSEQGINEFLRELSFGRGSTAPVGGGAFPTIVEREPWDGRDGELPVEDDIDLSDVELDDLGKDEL
ERAP1 inh – inhibitors of human ERAP1 aminopeptidase | inhibition, % at 10.7 µM | recombinant ERAP1, Leu-AMC fluorescence, 60 min | 340,000 tested, 0.15% active;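 active means mean replicate inhibition of at least 30%, or all replicates individually reaching that 30% level; inactive means mean below 30% and not every replicate reaching it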;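 further: 0% = neutral control wells and 100% = L-leucinethiol positive control wells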
PDI turbidity – blocks human protein disulfide isomerase activity. PDI insulin aggregation turbidity, A650, 90 min. inhibition, % at 10 µM. 350,000 tested, 0.052% active;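 active means mean inhibition across replicates of 30% or more, whatever share of single replicates reach that level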
The depositor's hits bear a star; x = no result shown; + = active, no number; ! = repeats disagree. Rows were chosen to be rich in hits. Some 1.1% of all compounds tested hit in one or more screens of this group.

SMILES	CAL PDZ FP-1	Rin1 Abl inh	CAL PDZ FP-2	ERp5 inh	ERAP1 inh	PDI turbidity
CCCCCOc1ccc(C(=O)Nc2ccc(N3CCOCC3)cc2N2CCOCC2)cc1	-1	2	45*	-5	5	-10
O=C(O)CCC1(CCC(=O)O)CCCC(CCC(=O)O)(CCC(=O)O)C1=O	0	1	80*	3	-1	-5
Cc1nonc1C(=O)N/N=C/c1ccc(O)c(O)c1	0	-1	-3	x	x	4
COc1ccc(NC(=O)NC2(C(=O)N3CCN(C)CC3)CCCCC2)cc1	10	-3	61*	2	-7	-13
CCn1c(SCC(=O)Nc2cc(C)on2)nnc1-c1cccc(C)c1	0	-1	48*	-1	1	-10
S=C(NCc1ccccc1)NNc1ccccc1	-1	-2	58*	3	1	-1
Cc1noc(C)c1NC(=O)N[C@@H]1C=C[C@H](CC(=O)N2CCN(C)CC2)O[C@H]1CO	x	x	x	-4	3	x
CCSc1nc2nccnc2c(=O)[nH]1	0	-1	96*	4	2	-11
COc1cccc(CNC(=O)c2ccc(NC3=NC4CS(=O)(=O)CC4S3)cc2)c1 (centres undefined)	-2	-2	-2	-1	-1	-1
COc1ccc(C(CNC(=O)C2COc3ccccc3O2)N2CCCC2)cc1 (centres undefined)	0	3	68*	0	1	-3
O=C(C[C@H]1CC[C@@H]2[C@H](COC[C@H](O)CN2C(=O)c2ccccc2)O1)Nc1ccc(-c2ccccc2)cc1	x	x	x	-2	-5	x
COCC(=O)Nc1ccc2c(c1)C(=O)N(C)C[C@@H](OC)[C@H](C)CN(CCC(F)(F)F)[C@@H](C)CO2	x	x	x	6	4	x
Cc1noc(C)c1COC(=O)CCc1nc2ccccc2c(=O)[nH]1	x	-2	45*	x	x	-1
CCOC(=O)C1CCN(Cc2cc(C(C)C)c(O)c(C(C)C)c2)CC1	-1	5	-5	1	5	-2
CN(C(=O)COC(=O)/C=C/c1ccc2ccccc2n1)c1c(N)n(Cc2ccccc2)c(=O)[nH]c1=O	-1	2	-1	6	-2	1
C=CC[C@H]1Cc2c(cccc2[N+](=O)[O-])[C@H](CC=C)N1	-1	-1	39*	-9	3	5
CCOC(=O)N1CCN(C(=O)CSCc2ccc(C)cc2)CC1	-1	6.1*	-2	x	x	-6
COc1ccc(S(=O)(=O)N2CCCCCC2)cc1C(=O)OC(C)C(N)=O (centres undefined)	0	-3	+	-2	4	-4
O=C(O)CCS(=O)(=O)c1cccc2cccnc12	-1	3	2	x	x	-1
C[C@@H]1CCCCO[C@@H](CN(C)C(=O)Nc2ccc(F)cc2)[C@@H](C)CN([C@@H](C)CO)C(=O)c2cc(N(C)C)ccc2O1	x	x	x	4	1	x
O=C(NCc1ccncc1)Nc1ccc(Cc2ccc(NC(=O)NCc3ccncc3)cc2)cc1	x	3	x	0	1	-2
Cc1ccc(S(=O)(=O)CCc2nnc(NC(=O)CCl)s2)cc1C	-1	3	46*	2	-2	20
CCCNC(=O)c1ccccc1NC(=O)C1=CSCCO1	0	2	78*	6	-1	17
C[C@@H]1CN([C@H](C)CO)C(=O)c2cc(NC(=O)c3ccncc3)ccc2O[C@@H](C)CCCCO[C@@H]1CN(C)Cc1ccc(C(F)(F)F)cc1	x	x	x	0	-2	x
C[N+](C)(C)CCCN(Cc1ccc2c(c1)OCO2)C(=O)NC1CCCCC1	0	0	41*	5	x	-5
SMILES	CAL PDZ FP-1	Rin1 Abl inh	CAL PDZ FP-2	ERp5 inh	ERAP1 inh	PDI turbidity
Cc1ccc(S(=O)(=O)Cc2cc(F)c([N+](=O)[O-])cc2[N+](=O)[O-])cc1	-1	-1	47*	x	x	-13
CCC(=O)N1[C@@H](CO)[C@@H](c2ccc(-c3ccccc3OC)cc2)C12CN(C(C)=O)C2	x	x	x	8	-2	x
CCOc1ccccc1NC(=O)Nc1ccsc1C(=O)OC	0	0	x	2	2	3
COc1cc(C(=O)OCC(=O)N2CCCCC2C)ccc1OCc1c(C)noc1C (centres undefined)	0	-1	46*	3	2	-1
CCCCC1CCC(C(=O)OC(C)C(=O)Nc2ccc(NC(C)=O)cc2)CC1 (centres undefined)	-1	5	2	2	75*	-5
CN(C)CC(=O)Nc1ccc2c(c1)[C@H]1C[C@@H](CC(=O)NCc3ccc4c(c3)OCO4)O[C@@H](CO)[C@H]1O2	x	x	x	-2	1	x
CCCC(=O)Nc1cc(S(=O)(=O)N2CCOCC2)ccc1N1CCCCC1	0	3	x	6	1	5
Cc1cc(C(=O)CSc2nnnn2C)c(C)n1CCc1ccc(F)cc1	-2	2	39*	x	x	10
COCCN(C(=O)COC(=O)/C=C/c1ccc2ccccc2n1)c1c(N)n(Cc2ccccc2)c(=O)[nH]c1=O	-4	-2	43*	6	-2	-2
O=C(COC(=O)CCSc1ccccc1)Nc1ccc(F)cc1Cl	-2	0	-4	-2	-4	11
CO[C@@H]1CN(C)C(=O)c2cc(NS(=O)(=O)c3ccccc3)ccc2OC[C@@H](C)N(Cc2nccs2)C[C@@H]1C	x	x	x	1	0	x
CCOC(=O)C1OC2(CCCC2)OC1C(=O)OCC (centres undefined)	0	0	x	4	5	-1
CCOc1ccc(NC(=O)CN(C)C(=O)Cn2cnc3c2c(=O)n(C)c(=O)n3C)cc1OCC	0	4	0	2	30*	0
COc1ccc2[nH]cc(CCNC(=O)Cc3ccc(F)cc3)c2c1	-4	-2	79*	1	-1	2
CCOC(=O)c1c(CN(C)C)n(-c2ccc(C)cc2)c2cc(Br)c(O)cc12	-1	1	-2	x	x	49*
Cc1ccc(S(=O)(=O)N2CCCCC2)cc1NC(=O)C1CC1	-1	4	-4	-2	-2	-3
